{"source": "ChEMBL document CHEMBL5649170", "about": "“Sustained microglial depletion with CSF1R inhibitor impairs parenchymal plaque development in an Alzheimer's disease model” (Nat Commun, 2019)", "key": {"[1]": {"biological_target": "Serine/threonine-protein kinase MRCK beta (Homo sapiens, UniProt Q9Y5S2)", "sequence (Q9Y5S2 whole entry)": "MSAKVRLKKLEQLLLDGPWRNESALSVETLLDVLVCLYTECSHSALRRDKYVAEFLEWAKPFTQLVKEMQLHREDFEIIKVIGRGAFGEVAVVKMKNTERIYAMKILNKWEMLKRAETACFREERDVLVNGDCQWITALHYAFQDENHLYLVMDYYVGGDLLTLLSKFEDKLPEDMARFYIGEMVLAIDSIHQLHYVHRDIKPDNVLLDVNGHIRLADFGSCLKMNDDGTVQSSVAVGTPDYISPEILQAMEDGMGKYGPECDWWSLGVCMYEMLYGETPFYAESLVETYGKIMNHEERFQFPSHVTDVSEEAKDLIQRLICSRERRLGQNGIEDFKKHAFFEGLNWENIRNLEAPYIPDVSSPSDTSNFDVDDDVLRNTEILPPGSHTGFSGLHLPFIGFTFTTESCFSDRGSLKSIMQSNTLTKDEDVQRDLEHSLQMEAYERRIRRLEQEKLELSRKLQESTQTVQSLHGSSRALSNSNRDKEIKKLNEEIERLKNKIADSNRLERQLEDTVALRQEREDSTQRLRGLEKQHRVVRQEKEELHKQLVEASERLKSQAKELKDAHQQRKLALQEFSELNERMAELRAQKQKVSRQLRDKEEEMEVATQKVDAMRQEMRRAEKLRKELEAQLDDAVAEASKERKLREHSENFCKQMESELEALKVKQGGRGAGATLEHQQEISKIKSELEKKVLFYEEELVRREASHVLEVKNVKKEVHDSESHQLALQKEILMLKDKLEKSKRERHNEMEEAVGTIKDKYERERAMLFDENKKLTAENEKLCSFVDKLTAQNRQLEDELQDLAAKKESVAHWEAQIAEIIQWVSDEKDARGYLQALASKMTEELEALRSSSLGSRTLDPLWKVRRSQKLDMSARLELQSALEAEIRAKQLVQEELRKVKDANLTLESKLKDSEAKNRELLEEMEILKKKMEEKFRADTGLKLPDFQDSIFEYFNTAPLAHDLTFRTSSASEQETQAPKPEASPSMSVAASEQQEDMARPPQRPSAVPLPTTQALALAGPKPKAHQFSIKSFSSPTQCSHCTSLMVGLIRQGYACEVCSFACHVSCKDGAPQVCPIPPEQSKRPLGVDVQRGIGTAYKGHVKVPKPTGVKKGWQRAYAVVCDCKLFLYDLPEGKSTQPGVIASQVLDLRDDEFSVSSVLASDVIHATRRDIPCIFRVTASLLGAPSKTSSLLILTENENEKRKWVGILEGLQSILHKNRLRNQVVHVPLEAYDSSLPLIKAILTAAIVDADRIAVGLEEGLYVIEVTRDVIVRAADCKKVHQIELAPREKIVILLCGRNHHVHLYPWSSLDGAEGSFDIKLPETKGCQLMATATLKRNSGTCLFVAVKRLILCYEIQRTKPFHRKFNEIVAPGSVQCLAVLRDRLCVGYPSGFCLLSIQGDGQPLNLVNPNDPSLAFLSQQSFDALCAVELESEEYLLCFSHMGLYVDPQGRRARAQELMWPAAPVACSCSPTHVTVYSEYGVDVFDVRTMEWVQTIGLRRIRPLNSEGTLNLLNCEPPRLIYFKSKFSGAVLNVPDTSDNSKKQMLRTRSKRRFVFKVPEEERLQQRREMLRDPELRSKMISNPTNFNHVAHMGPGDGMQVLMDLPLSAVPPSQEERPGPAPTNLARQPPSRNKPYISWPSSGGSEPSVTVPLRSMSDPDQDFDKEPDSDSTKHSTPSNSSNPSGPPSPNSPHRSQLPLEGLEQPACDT", "test": "Inhibition of CDC42_BPB (unknown origin)"}, "[2]": {"biological_target": "Dual specificity tyrosine-phosphorylation-regulated kinase 3 (Homo sapiens, UniProt O43781)", "test": "Inhibition of DYRK3 (unknown origin)"}, "[3]": {"biological_target": "Mitogen-activated protein kinase kinase kinase kinase 2 (Homo sapiens, UniProt Q12851)", "sequence (Q12851 whole entry)": "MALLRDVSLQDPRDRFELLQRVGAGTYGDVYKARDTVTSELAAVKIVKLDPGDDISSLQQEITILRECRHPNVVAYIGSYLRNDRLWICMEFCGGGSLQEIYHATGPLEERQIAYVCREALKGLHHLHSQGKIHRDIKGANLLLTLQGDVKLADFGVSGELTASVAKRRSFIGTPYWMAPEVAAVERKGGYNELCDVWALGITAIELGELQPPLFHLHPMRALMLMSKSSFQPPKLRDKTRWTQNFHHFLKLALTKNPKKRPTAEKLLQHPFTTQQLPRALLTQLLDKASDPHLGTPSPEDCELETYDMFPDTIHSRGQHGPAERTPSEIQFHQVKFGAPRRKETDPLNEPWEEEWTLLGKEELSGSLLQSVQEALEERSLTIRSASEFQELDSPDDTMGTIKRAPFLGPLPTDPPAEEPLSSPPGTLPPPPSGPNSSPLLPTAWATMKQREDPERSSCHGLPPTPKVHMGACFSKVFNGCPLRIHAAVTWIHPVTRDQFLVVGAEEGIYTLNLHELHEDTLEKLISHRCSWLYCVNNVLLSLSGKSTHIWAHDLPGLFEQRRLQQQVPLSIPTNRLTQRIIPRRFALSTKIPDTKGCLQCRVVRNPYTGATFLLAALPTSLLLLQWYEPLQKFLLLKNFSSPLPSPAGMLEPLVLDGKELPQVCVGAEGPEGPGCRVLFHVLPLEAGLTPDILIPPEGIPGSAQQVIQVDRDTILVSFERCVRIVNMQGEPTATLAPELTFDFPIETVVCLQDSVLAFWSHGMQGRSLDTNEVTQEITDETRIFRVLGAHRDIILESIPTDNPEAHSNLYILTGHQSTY", "test": "Inhibition of MAP4K2 (unknown origin)"}, "[4]": {"biological_target": "Serine/threonine-protein kinase MARK1 (Homo sapiens, UniProt Q9P0L2)", "test": "Inhibition of MARK1 (unknown origin)"}, "[5]": {"biological_target": "Protein kinase C iota type (Homo sapiens, UniProt P41743)", "sequence (P41743 whole entry)": "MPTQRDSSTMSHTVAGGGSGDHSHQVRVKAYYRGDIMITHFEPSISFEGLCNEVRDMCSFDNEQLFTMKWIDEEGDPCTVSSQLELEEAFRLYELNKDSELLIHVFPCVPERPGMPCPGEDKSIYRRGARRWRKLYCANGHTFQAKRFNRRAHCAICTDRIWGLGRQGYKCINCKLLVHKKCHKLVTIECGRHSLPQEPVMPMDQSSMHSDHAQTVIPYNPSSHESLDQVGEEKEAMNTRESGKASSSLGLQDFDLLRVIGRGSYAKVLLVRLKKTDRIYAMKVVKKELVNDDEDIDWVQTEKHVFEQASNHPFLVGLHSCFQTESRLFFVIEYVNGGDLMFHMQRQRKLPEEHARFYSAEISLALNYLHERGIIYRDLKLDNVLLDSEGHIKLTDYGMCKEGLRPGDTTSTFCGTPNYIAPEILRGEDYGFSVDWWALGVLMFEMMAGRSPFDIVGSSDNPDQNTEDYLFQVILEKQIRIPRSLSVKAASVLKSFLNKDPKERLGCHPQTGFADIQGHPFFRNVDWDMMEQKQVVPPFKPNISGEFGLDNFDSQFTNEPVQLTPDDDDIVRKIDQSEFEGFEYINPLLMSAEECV", "test": "Inhibition of PRKCI (unknown origin)"}, "[6]": {"biological_target": "Serine/threonine-protein kinase D1 (Homo sapiens, UniProt Q15139)", "sequence (Q15139 whole entry)": "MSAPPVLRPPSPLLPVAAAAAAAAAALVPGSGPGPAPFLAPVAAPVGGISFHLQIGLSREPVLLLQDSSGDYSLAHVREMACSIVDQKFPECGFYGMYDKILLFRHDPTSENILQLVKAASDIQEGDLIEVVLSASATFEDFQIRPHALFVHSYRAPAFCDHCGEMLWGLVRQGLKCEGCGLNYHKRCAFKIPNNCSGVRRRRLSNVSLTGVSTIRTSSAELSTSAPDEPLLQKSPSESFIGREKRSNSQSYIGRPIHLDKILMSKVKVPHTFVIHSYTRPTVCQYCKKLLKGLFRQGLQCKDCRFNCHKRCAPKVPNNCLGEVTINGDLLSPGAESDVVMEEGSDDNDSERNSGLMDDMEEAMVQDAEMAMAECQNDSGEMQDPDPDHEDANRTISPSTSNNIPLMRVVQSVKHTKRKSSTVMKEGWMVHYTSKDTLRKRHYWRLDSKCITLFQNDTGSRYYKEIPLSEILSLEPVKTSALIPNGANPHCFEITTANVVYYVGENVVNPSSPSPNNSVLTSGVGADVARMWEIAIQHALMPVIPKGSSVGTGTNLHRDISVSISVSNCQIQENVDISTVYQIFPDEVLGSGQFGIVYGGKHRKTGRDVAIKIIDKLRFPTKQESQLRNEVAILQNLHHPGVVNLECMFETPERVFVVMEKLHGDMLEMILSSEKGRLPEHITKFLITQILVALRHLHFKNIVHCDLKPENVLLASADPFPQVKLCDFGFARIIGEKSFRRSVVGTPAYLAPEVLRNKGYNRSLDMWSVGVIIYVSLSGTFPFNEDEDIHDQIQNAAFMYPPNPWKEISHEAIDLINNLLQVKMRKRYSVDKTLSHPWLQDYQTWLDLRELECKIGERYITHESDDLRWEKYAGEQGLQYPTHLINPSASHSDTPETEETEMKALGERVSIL", "test": "Inhibition of PRKD1 (unknown origin)"}, "[7]": {"biological_target": "Serine/threonine-protein kinase Sgk3 (Homo sapiens, UniProt Q96BR1)", "sequence (Q96BR1 whole entry)": "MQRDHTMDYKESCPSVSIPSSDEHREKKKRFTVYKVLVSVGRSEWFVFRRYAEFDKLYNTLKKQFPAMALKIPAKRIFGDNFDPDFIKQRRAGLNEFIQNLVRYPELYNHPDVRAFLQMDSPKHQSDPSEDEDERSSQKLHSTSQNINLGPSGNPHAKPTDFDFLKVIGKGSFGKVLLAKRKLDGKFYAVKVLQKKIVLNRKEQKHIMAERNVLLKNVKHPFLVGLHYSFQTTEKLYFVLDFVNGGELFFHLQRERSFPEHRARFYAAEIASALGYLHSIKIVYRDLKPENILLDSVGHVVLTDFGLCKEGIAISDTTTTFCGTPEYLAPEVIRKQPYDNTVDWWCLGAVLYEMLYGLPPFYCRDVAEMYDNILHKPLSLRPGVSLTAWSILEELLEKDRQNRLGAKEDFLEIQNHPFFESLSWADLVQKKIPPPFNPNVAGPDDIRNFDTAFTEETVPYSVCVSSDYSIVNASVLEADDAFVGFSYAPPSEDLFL", "test": "Inhibition of SGKL (unknown origin)"}, "[8]": {"test": "Volume of distribution at steady state in female rat at 1.13 mg/kg, iv administered as single dose", "type": "ADME, organism-based", "details": "in vivo, read-out: Vdss"}, "Mus musculus [9]": {"tested_on": "Mus musculus", "test": "Antialzheimer activity in wildtype mouse assessed as number of Iba positive cells per FOV in somatosensory cortex at 1200 ppm administered as rodent chow starting from 1.5 months and measured after 7 months (reference value: 371 to 472)", "type": "functional", "details": "route po, time 5.5 months, 4015 h"}, "Mus musculus [10]": {"tested_on": "Mus musculus", "test": "Antialzheimer activity in 5XFAD mouse assessed as number of entries to perimeter zone at 1200 ppm administered as rodent chow for 10 to 24 weeks by Open field test (reference value: 22 to 55)", "type": "functional", "details": "route po, time 10-24 weeks"}, "Mus musculus [11]": {"tested_on": "Mus musculus", "test": "Antialzheimer activity in 5XFAD mouse assessed as number of triads at 1200 ppm administered as rodent chow for 10 to 24 weeks by Y-maze test (reference value: 3 to 9)", "type": "functional", "details": "route po, time 10-24 weeks", "how_it_was_run": "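Y-maze: the sequence of arm entries was scored live and video-recorded. Triads were counted as sequential entries into three different arms. Mice had received 1200 ppm PLX5622 or control chow from 1.5 months of age.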"}, "[12]": {"biological_target": "T1, Macrophage colony-stimulating factor 1 receptor (Mus musculus) (UniProt P09581)", "T1 sequence (whole entry)": "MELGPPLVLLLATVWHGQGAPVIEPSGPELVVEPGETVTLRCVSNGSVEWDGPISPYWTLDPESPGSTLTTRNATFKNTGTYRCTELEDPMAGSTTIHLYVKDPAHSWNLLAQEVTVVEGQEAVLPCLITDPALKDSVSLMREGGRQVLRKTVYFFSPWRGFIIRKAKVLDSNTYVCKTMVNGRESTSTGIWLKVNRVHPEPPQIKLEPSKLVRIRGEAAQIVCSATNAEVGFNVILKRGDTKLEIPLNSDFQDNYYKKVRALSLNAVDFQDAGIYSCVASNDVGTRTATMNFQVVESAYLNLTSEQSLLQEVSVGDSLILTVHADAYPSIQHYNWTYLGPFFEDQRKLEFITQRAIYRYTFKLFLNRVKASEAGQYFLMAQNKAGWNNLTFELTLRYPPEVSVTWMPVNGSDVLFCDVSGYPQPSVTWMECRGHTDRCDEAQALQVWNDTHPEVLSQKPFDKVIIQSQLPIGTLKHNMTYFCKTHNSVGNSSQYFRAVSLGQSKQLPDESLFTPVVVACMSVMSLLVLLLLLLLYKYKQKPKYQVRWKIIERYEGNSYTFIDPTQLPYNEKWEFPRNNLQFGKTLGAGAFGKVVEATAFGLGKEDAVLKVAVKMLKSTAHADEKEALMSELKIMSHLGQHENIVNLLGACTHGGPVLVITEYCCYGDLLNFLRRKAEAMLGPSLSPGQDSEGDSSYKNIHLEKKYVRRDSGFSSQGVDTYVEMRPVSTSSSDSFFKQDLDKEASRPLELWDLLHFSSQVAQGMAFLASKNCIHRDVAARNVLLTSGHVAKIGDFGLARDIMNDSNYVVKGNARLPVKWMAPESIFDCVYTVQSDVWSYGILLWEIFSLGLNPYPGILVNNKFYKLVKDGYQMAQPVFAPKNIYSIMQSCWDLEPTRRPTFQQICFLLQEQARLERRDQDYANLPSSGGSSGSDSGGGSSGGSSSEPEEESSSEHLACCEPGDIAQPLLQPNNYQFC", "test": "In vivo inhibition of CSF1R in wildtype mouse assessed as number of GFAP positive cell per FOV in […] cortex at 1200 ppm administered as rodent chow for 10 to 24 weeks by immunolabelling based confocal microscopic analysis (reference value: 17 to 92)", "type": "functional", "details": "route po, time 10-24 weeks"}, "Mus musculus [13]": {"tested_on": "Mus musculus", "test": "(§1) Antialzheimer activity in 5XFAD mouse assessed as iron reactivity by measuring hemosiderin intensity of prussian blue staining in retro spinal cortex at 1200 ppm administered as rodent chow starting from 1.5 months and measured after 7 months by confocal microscopic analysis (reference value: 0.1 to 4.791 a.u.)", "type": "functional", "details": "route po, time 5.5 months, 4015 h", "how_it_was_run": "(§2)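 Wild-type or 5xFAD mice fed PLX5622 (1200 ppm) in AIN-76A chow from 1.5 months of age, examined in 4- and 7-month-old cohorts. Brain sections stained with a Prussian blue kit per kit instructions to detect iron deposits (microbleeds).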"}, "[14]": {"biological_target": "T1, Macrophage colony-stimulating factor 1 receptor (Mus musculus)", "test": "as §1, with “In vivo inhibition of CSF1R” for “Antialzheimer activity”, “wildtype” for “5XFAD”, “thalamus” for “retro spinal cortex”, “0.068” for “0.1”, “2.717” for “4.791”", "type": "functional", "details": "route po, time 5.5 months", "how_it_was_run": "as §2"}, "Mus musculus [15]": {"tested_on": "Mus musculus", "test": "Effect on APP processing pathway in wildtype mouse assessed as ADAM10 protein signal intensity in cortex at 1200 ppm administered as rodent starting from 1.5 months and measured after 7 months (reference value: 37.275 to 230.211 %)", "type": "functional", "details": "route po, time 5.5 months, 4015 h"}, "[16]": {"test": "Effect on Ctsz gene expression in 5XFAD mouse hippocampus at 1200 ppm administered as rodent chow starting from 1.5 months and measured after 7 months by RNA-Seq analysis (reference value: 34.576 to 51.120 RPKM)", "type": "functional", "details": "route po, time 5.5 months, 4015 h"}, "[17]": {"test": "Effect on Itgax gene expression in 5XFAD mouse hippocampus at 1200 ppm administered as rodent chow starting from 1.5 months and measured after 7 months by RNA-Seq analysis (reference value: 2.202 to 4.490 RPKM)", "type": "functional", "details": "route po, time 5.5 months, 4015 h"}, "[18]": {"test": "Effect on Dynll1 gene expression in wildtype mouse hippocampus assessed as percent change in Reads Per kilo base per Million mapped reads at 1200 ppm administered as rodent chow starting from 1.5 months and measured after 7 months by RNA-Seq analysis (reference value: 83.247 to 113.338 %)", "type": "functional", "details": "route po, time 5.5 months, 4015 h"}, "Mus musculus [19]": {"tested_on": "Mus musculus", "test": "Prevention of Apc gene downregulation in 5XFAD mouse hippocampus at 1200 ppm administered as rodent chow starting from 1.5 months and measured after 7 months by Nanostring analysis", "type": "functional, tissue-based", "details": "route po, time 5.5 months"}, "[20]": {"biological_target": "T1, Macrophage colony-stimulating factor 1 receptor (Mus musculus)", "test": "In vivo inhibition of CSF1R in wildtype mouse assessed as number of GFAP positive cells per FOV at 1200 ppm administered as rodent chow starting from 1.5 months to 4 months followed by compound removal and measured after 1 month by immunolabeling based confocal microscopic analysis (reference value: 1 to 7)", "type": "functional", "details": "route po, time 2.5 months"}, "Mus musculus [21]": {"tested_on": "Mus musculus", "test": "Induction of cerebral amyloid angiopathy in […] mouse at 1200 ppm administered as rodent chow for 24 weeks by immunolabeling based confocal microscopic analysis", "type": "functional, organism-based", "details": "route po"}, "Mus musculus [22]": {"tested_on": "Mus musculus", "test": "Antialzheimer activity in 5XFAD mouse assessed as microglial elimination in brain at 1200 ppm administered as rodent chow by Thio-S staining based confocal microscopic analysis", "details": "route po"}}, "note": "Active and inactive are the calls of the source. No cut-off for these calls is given here.", "data": [{"smiles": "COc1ncc(F)cc1CNc1ccc(Cc2c[nH]c3ncc(C)cc23)c(F)n1", "note": "[PLX-5622]", "values": [{"measurement": "IC50", "setting": "[1]", "value": "> 1000", "unit": "nM"}, {"measurement": "IC50", "setting": "[2]", "value": "> 1000", "unit": "nM"}, {"measurement": "IC50", "setting": "[3]", "value": "> 1000", "unit": "nM"}, {"measurement": "IC50", "setting": "[4]", "value": "> 1000", "unit": "nM"}, {"measurement": "IC50", "setting": "[5]", "value": "> 1000", "unit": "nM"}, {"measurement": "IC50", "setting": "[6]", "value": "> 1000", "unit": "nM"}, {"measurement": "IC50", "setting": "[7]", "value": "> 1000", "unit": "nM"}, {"measurement": "Vd", "setting": "[8]", "value": 1, "unit": "L/kg"}, {"measurement": "Activity", "setting": "Mus musculus [9]", "value": 1}, {"measurement": "Activity", "setting": "Mus musculus [10]", "value": 7}, {"measurement": "Activity", "setting": "Mus musculus [11]", "value": 2}, {"measurement": "Activity", "setting": "[12]", "value": 7}, {"measurement": "Flu intensity", "setting": "Mus musculus [13]", "value": 2.499, "unit": "a.u."}, {"measurement": "Flu intensity", "setting": "[14]", "value": 0.086, "unit": "a.u."}, {"measurement": "Activity", "setting": "Mus musculus [15]", "value": 59.835, "unit": "%"}, {"measurement": "Activity", "setting": "[16]", "value": 16.426, "unit": "RPKM"}, {"measurement": "Activity", "setting": "[17]", "value": 0.155, "unit": "RPKM"}, {"measurement": "Activity", "setting": "[18]", "value": 101.141, "unit": "%"}, {"measurement": "Activity", "setting": "Mus musculus [19]", "value": "Active"}, {"measurement": "Activity", "setting": "[20]", "value": 3}, {"measurement": "Activity", "setting": "Mus musculus [21]", "value": "inactive"}, {"measurement": "Activity", "setting": "Mus musculus [22]", "value": "Active"}]}]}
